Most compounds without a hit are left out; they make up all but 4.5% or so of the library.
CHOP inhibitor = inhibitors of CHOP induction in ER stress response; AID 2732; inhibition, % at 10 µM; 3.8% of 220,000 active; CHO-K1 CHOP-promoter luciferase, tunicamycin-induced, 15-18 h;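 active = compounds that reduced the stress-induced luciferase reporter signal by more than about 70% of percent inhibition, limit read from the data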;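 note: 0% = tunicamycin plus vehicle and 100% = wells without tunicamycin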
PfM18AAP inh = blocks P. falciparum M18 aspartyl aminopeptidase. AID 1822. inhibition, % at 7.35 µM. recombinant PfM18AAP, H-Glu-NHMec fluorogenic cleavage. 1.2% of 290,000 active;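 active = inhibition above the campaign mean inhibition over all tested compounds plus 3 SD, cut at about 28% in these data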;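 note: 0% = plate median of test compound wells and 100% = 2 mM ZnCl2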
CHOP UPR activ = activators of apoptotic arm of unfolded protein response (CHOP); activation, % at 10 µM; CHO-CHOP luciferase reporter, UPR activation, luminescence; percent of tunicamycin response over DMSO baseline; 0.34% of 330,000 active;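 active = at 10 µM dose, activation of 40% or more, normalized to positive control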;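 note: 100% = tunicamycin at 10 µg/mL and 0% = DMSO alone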
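Assay system: CHO cells with stable CHOP pathway luciferase reporter; Buffer or medium: F12 plus 10% serum; Times: 16-18 h cell attachment, then 6 h compound exposure, 37 °C; Signal: luciferase luminescence; Read-out basis: percent activation relative to tunicamycin control; Control set: tunicamycin high control, DMSO low control.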
p97 inhibitor = human p97 ATPase inhibition; recombinant p97 ATPase, Kinase-Glo ATP luminescence, 3 h; P55072; 0.42% of 220,000 active; inhibition, % at 8 µM; in the data active = inhibition above about 15%;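 note: 0% = DMSO vehicle and 100% = wells lacking enzyme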
Target sequence (P55072 whole entry, looked up): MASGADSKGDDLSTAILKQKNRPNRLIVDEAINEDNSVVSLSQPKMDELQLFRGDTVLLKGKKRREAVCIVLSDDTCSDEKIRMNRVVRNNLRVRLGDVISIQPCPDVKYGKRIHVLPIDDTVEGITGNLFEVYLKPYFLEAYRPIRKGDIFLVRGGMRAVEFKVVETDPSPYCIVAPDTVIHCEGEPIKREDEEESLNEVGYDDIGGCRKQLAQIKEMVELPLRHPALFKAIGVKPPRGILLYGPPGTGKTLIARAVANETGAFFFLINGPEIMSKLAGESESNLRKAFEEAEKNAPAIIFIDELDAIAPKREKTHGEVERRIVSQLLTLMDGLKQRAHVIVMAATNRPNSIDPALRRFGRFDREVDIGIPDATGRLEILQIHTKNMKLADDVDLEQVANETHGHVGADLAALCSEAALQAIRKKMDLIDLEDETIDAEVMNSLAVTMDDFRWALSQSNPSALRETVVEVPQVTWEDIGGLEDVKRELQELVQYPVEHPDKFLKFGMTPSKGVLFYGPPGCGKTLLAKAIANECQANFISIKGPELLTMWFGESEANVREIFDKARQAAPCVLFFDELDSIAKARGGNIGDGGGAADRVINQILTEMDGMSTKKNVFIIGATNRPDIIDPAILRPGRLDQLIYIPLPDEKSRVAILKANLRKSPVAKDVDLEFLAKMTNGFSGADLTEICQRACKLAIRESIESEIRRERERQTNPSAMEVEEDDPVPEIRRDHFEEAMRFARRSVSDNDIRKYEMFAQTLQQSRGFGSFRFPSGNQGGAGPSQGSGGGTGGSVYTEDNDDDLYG
HCV NS3 hel inh = blocks Hepatitis C virus NS3 helicase unwinding; NS3 helicase DNA unwinding, Cy5 molecular beacon fluorescence; inhibition, % at 10.9 µM; 0.56% of 290,000 active; AID 1800;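 active = inhibition above the mean of all tested compounds plus 3 SD, set per campaign, cut at about 35% in these data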;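 note: 0% = DMSO wells and 100% = thioflavine S control wells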
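Assay system – hepatitis C virus NS3 helicase domain fragment enzyme · Buffer or medium – MOPS pH 6.5, MgCl2, DTT, Tween20, BSA · Reagent – Cy5/quencher beacon DNA duplex and ATP to start · Compound – single 10.9 µM dose · Timing – 1 h at 25 °C · Technique – Cy5 beacon fluorescence read at start and 1 h · Measure – % inhibition of unwinding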
UPR XBP1 act = activators of adaptive arm of unfolded protein response (XBP1). 0.33% of 330,000 active. AID 463104. activation, % at 20 µM. CHO-XBP1 luciferase reporter, IRE1-XBP1 UPR activation, luminescence; percent of tunicamycin response, DMSO as zero;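 active = versus positive control, 20 µM dose yields 30% or more activation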;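 note: 100% = tunicamycin at 10 µg/mL and 0% = DMSO only wells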
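assay system = CHO-XBP1 luciferase reporter cells | amount = 1000 cells/well | buffer or medium = F12 plus 10% FBS | compound dosing = single point, 20 µM final compound, 1% DMSO | incubation = 16-18 h cell attachment at 37 °C, then 6 h compound exposure | detection = Steady-Glo luminescence read | controls = tunicamycin 10 µg/mL and vehicle-only wells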
CHOP UPR conf = confirmation of apoptotic unfolded protein response (CHOP) activators | shares compounds with CHOP UPR activ | CHO-CHOP cells, CHOP-luciferase reporter luminescence; percent of tunicamycin response, DMSO as zero | activation, % at 10 µM | 64% of 1,000 active | AID 463112; in the data active = activation above about 33%;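 note: 0% = DMSO wells and 100% = tunicamycin 10 µg/mL wells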
* = called active by the depositor.

Cc1ccc(S(=O)(=O)N2CCCCC2)cc1C(=O)NCCN1CCOCC1 was read as CHOP UPR activ 0 and UPR XBP1 act -2.
For O=C(N/N=C/c1cccs1)c1n[nH]c2c1CCCC2 the results were CHOP inhibitor 36, PfM18AAP inh 9, CHOP UPR activ -6, p97 inhibitor -16, HCV NS3 hel inh 0 and UPR XBP1 act -7.
For Cc1nn(C)c(C)c1NC(=O)COc1ccc(Cl)cc1Br the results were CHOP UPR activ -1 and UPR XBP1 act -1.
For Oc1[nH]c2ccc(Br)cc2c1N=NC(=S)N1CCOCC1 the results were CHOP inhibitor -51, PfM18AAP inh 8, CHOP UPR activ 168*, p97 inhibitor 5, HCV NS3 hel inh 17, UPR XBP1 act 8 and CHOP UPR conf 102*.
For O=C1OC(Nc2ccc(F)c([N+](=O)[O-])c2)c2ccccc21 (centres undefined) the results were CHOP inhibitor -1, PfM18AAP inh -1, CHOP UPR activ 2, p97 inhibitor -4, HCV NS3 hel inh 1 and UPR XBP1 act -3.
`COc1ccc(N=c2scc(-c3ccc(S(=O)(=O)N4CCOCC4)cc3)n2CCCO)cc1` gave CHOP inhibitor 62, PfM18AAP inh 3, p97 inhibitor 2 and HCV NS3 hel inh -10.
`CC(=O)Oc1ccc(OC(C)=O)c(SCCCCCN2CCOCC2)c1` gave CHOP inhibitor -220, PfM18AAP inh 6, CHOP UPR activ 73*, p97 inhibitor -2, HCV NS3 hel inh -5, UPR XBP1 act -4 and CHOP UPR conf 33*.
Screening N#Cc1c(N2CCCC(O)C2)nc(N)c2c(N)nc3c(c12)CC(=O)N3C12CC3CC(CC(C3)C1)C2 (centres undefined) returned CHOP inhibitor -101, PfM18AAP inh 6, CHOP UPR activ 46*, p97 inhibitor 6, HCV NS3 hel inh -29, UPR XBP1 act 25 and CHOP UPR conf 20.
For NC(=O)C1CCN(C2=C(Cl)C(=O)c3ccccc3C2=O)CC1 the results were CHOP inhibitor -183, PfM18AAP inh 7, CHOP UPR activ 394*, p97 inhibitor 3, HCV NS3 hel inh -4, UPR XBP1 act 4 and CHOP UPR conf -10.
For COc1ccc(/C(C)=N/NC(=O)c2ccc(CSc3nncn3C)cc2)cc1 the results were CHOP inhibitor 5, PfM18AAP inh 9, CHOP UPR activ -2, p97 inhibitor 3, HCV NS3 hel inh -8 and UPR XBP1 act -1.
O=C(Nc1cccc(N2C(=O)C=CC2=O)c1)c1cccs1 was read as CHOP UPR activ 124*, UPR XBP1 act -6 and CHOP UPR conf 12.
For O=C(N/N=C(\c1ccccc1)c1cccnc1)c1cccc(F)c1 the results were PfM18AAP inh -7, CHOP UPR activ 51*, HCV NS3 hel inh 6, UPR XBP1 act -5 and CHOP UPR conf 91*.
O=C(NCc1ccc(Cl)cc1)c1ccc(COCC(F)(F)F)o1 was read as CHOP inhibitor 35, PfM18AAP inh 2, CHOP UPR activ 1, p97 inhibitor 3, HCV NS3 hel inh 0 and UPR XBP1 act -1.
C1=CC2=NC34CCCCC3CC3=C(CCCC3)N4C2=CC1=NC1CCCCC1 (centres undefined) was read as CHOP UPR activ 49*, UPR XBP1 act 10 and CHOP UPR conf 1.
`COc1ccccc1NC(=O)C(C)OC(=O)Cc1ccsc1` (centres undefined) gave CHOP UPR activ -1 and UPR XBP1 act -2.
CCc1ccc(N2C(=O)C(Cl)=C(Nc3ccc(C(=O)N4CCCC4)cc3)C2=O)cc1 was read as CHOP UPR activ 104*, UPR XBP1 act -6 and CHOP UPR conf 0.
Screening CC(=O)c1ccc(S(=O)(=O)N2CCN(CCOc3ccc(Br)cc3)CC2)cc1 returned CHOP UPR activ 1 and UPR XBP1 act -2.
`Cc1ccc(C(C[N+](=O)[O-])Sc2ccc(N)cc2)cc1` (centres undefined) gave CHOP inhibitor -9, PfM18AAP inh 16, CHOP UPR activ 117*, p97 inhibitor 4, HCV NS3 hel inh 6, UPR XBP1 act -4 and CHOP UPR conf -6.
Screening C=CCNC(=S)NNC(=O)Cn1c(-c2ccccc2)cc(=O)n2ncnc12 returned CHOP inhibitor 6, PfM18AAP inh 5, CHOP UPR activ 1, p97 inhibitor 0, HCV NS3 hel inh 4 and UPR XBP1 act 1.
Screening CCN(CC)c1ccc(/C=C2\SC(=O)N(C(C)C)C2=O)o1 returned CHOP inhibitor -69, PfM18AAP inh 4, CHOP UPR activ 112*, p97 inhibitor 0, HCV NS3 hel inh 17, UPR XBP1 act -4 and CHOP UPR conf 15.
Screening Cc1nc(NCc2ccco2)c2c(C)c(C)sc2n1 returned CHOP inhibitor -38, PfM18AAP inh 8, CHOP UPR activ 41*, p97 inhibitor -6, HCV NS3 hel inh 2, UPR XBP1 act -2 and CHOP UPR conf 15.
CC(C)c1nnc(NC(=O)c2nc(S(=O)(=O)Cc3ccccc3F)ncc2Cl)s1 was read as PfM18AAP inh -16, CHOP UPR activ 56*, HCV NS3 hel inh -7, UPR XBP1 act -9 and CHOP UPR conf 18.
For OC(CNCC1CCCO1)Cn1c2ccccc2c2ccccc21 (centres undefined) the results were CHOP inhibitor 49, PfM18AAP inh -1, CHOP UPR activ 1, p97 inhibitor -2, HCV NS3 hel inh -12 and UPR XBP1 act 1.
Cc1cc(Cl)ccc1OCC(=O)NCCCCc1ccccc1 was read as CHOP inhibitor -16, PfM18AAP inh 1, CHOP UPR activ 1, p97 inhibitor 0, HCV NS3 hel inh -1 and UPR XBP1 act -2.
For Cc1ccc(C(=O)Nc2c(C)cc(C)c3cccnc23)cc1 the results were PfM18AAP inh -6, CHOP UPR activ 3, HCV NS3 hel inh -7 and UPR XBP1 act -2.
`CCOC(=O)c1cnc(-n2nc(C)cc2C)nc1Nc1ccc(N(C)C)cc1` gave CHOP inhibitor -111, PfM18AAP inh -4, CHOP UPR activ 73*, p97 inhibitor -5, HCV NS3 hel inh -8, UPR XBP1 act 36* and CHOP UPR conf 35*.

High-throughput results as filed in PubChem BioAssay.
